This assay relates to healthy male subjects. Put plainly: NeuroCart smooth pursuit. Type of assay: in vivo, human. The settings on record: 12-hour post-dose period. In outline: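 This used the same head-fixed screen set-up as the saccade test. Subjects tracked a dot moving continuously at 0.3–1.1 Hz in 0.1 Hz steps, twice pre-dose and at 0.5–10 h after a single dose or placebo. Change from baseline over 12 h was analysed by MMRM against pooled placebo, with baseline as covariate.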

As for `CN1CCC23CCCCC2C1Cc1ccc(C(N)=O)cc13` (stereo not drawn) [ALKS 7119, (9α, 13α)‐17‐methylmorphinan‐3‐carboxamide], the “Smooth pursuit, LSM CFB” value (3 mg single oral dose) is −0.26%; the “Smooth pursuit, LSM CFB” value (10 mg single oral dose) is recorded as 0.06%; the “Smooth pursuit, LSM CFB” value (25 mg single oral dose) is −1.44%; the “Smooth pursuit, LSM CFB” value (50 mg single oral dose) is on record as −0.03%; the “Smooth pursuit, LSM CFB” value (75 mg single oral dose) is on record as −3.44%; the “Smooth pursuit, LSM CFB” value (100 mg single oral dose) was −0.49%. The “Smooth pursuit, LSM CFB” value (125 mg single oral dose) is reported as −3.82%; the “Smooth pursuit, LSM CFB” value (150 mg single oral dose) is listed as −1.14%; the “Smooth pursuit, LSM CFB” value (175 mg single oral dose) is reported as −1.07%; the “Smooth pursuit, LSM CFB” value (200 mg single oral dose) is listed as 1.24%.

For the origin of these results see article PMC9302689 (British Journal of Clinical Pharmacology, 2022).
